Data on five molecules can be found in ChEMBL document CHEMBL1124844, “Synthesis and biological activities of novel 5-(2-acylethynyl)uracils” (J Med Chem, 1990).

In assay [1] the test system is CCRF-CEM. Kind of assay: (§1) Effect on CCRF-CEM cells in culture. Type of assay: functional, cell-based. Conditions: Homo sapiens. Put shortly: (§2)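 Murine L1210/0 leukemia and human CCRF-CEM lymphoblastoid cells incubated at 37 °C for 48 h over a range of compound concentrations. Growth inhibition read as IC50 (μM).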
The nature of assay [2]: Drug evaluation at the dose of 20 mg/kg by calculating fluid weight; 0.8/2. Type of assay: functional, Mus musculus. In short, it runs like this:
(§3)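 EAC cells drawn from Swiss mouse bearing a 10–20 day tumor, diluted and counted; Swiss mice (18–20 g) inoculated ip with 1 × 10⁶ cells in 0.2 mL on day 0. Dosing ip once daily on days 1–7, in normal saline with 10% propylene glycol; controls given vehicle. Five animals per dose group. Tumor cell counts and ascitic fluid weight compared, treated (T) vs control (C).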

A short description of assay [3]: Drug evaluation at the dose of 20 mg/kg by counting the average ascites cells number; 35/150. Type of assay: functional, Mus musculus. Put shortly: as §3
Assay [4] can be described thus: Effect on the survival of mice bearing ascites tumor in percent controls at the dose of 140 mg/kg. Type of assay: functional, Mus musculus. In short, it runs like this: (§4)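 Swiss mice inoculated ip with 1 × 10⁶ EAC cells, then treated ip with compound in saline/10% propylene glycol, single dose or 7 daily doses, starting 24 h later. Five mice per dose; vehicle controls. Treated median survival time expressed as percent of control; >125 counted active.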

Assay [5] is described as follows: Effect on the survival of mice bearing ascites tumor at the dose of 210 mg/kg. It is filed as functional, Mus musculus. Put shortly:
(§5)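 Swiss mice (18–20 g) inoculated ip on day 0 with 1 × 10⁶ EAC cells drawn from a 10–20 day donor tumor. Compounds homogenized in normal saline with 10% propylene glycol and given ip starting 24 h later, as single dose or daily for 7 days. Five mice per dose; vehicle-only controls. Survival read as median survival time (days).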

A short description of assay [6]: Effect on the survival of mice bearing ascites tumor at the dose of 30 mg/kg. Type of assay: functional, Mus musculus. In short, it runs like this:
as §5

Assay [7] can be described thus: Effect on the survival of mice bearing ascites tumor in percent controls at the dose of 20 mg/kg. It is filed as functional, Mus musculus. In short, it runs like this: as §4
Assay [8] is described as follows: Effect on the survival of mice bearing ascites tumor in percent controls at the dose of 210 mg/kg. Type of assay: functional, Mus musculus. Put shortly: as §4
Assay [9] is described as follows: Effect on the survival of mice bearing ascites tumor in percent controls at the dose of 30 mg/kg. Type of assay: functional, Mus musculus. Put shortly:
as §4

A short description of assay [10]: Effect on the survival of mice bearing ascites tumor in extremes treated at the dose of 140 mg/kg. It is filed as functional, Mus musculus. Put shortly:
(§6)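 EAC-bearing Swiss mice given ip compound in saline/10% propylene glycol, single dose or daily for 7 days, starting 24 h after ip inoculation of 1 × 10⁶ cells. Five mice per dose; vehicle controls. Value is the range (shortest to longest) of survival days in the treated group.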

A short description of assay [11]: Effect on the survival of mice bearing ascites tumor in extremes treated at the dose of 20 mg/kg. It is filed as functional, Mus musculus. In short, it runs like this: as §6
A short description of assay [12]: Effect on the survival of mice bearing ascites tumor in extremes treated at the dose of 210 mg/kg. Type of assay: functional, Mus musculus. In short, it runs like this:
as §6

The nature of assay [13]: Effect on the survival of mice bearing ascites tumor in extremes treated at the dose of 30 mg/kg. Type of assay: functional, Mus musculus. Put shortly: as §6
A short description of assay [14]: Percent inhibition of ascites cell at the dose of 20 mg/kg. It is filed as functional. Conditions: Mus musculus. Put shortly: as §3
Assay [15] is described as follows: Percent inhibition of ascitic fluid at the dose of 20 mg/kg. It is filed as functional. Conditions: Mus musculus. Put shortly: as §3
Assay [16] is described as follows: Effect on the survival of mice bearing ascites tumor at the dose of 140 mg/kg. It is filed as functional, Mus musculus. Put shortly: as §5
In assay [17] the test system is L1210. The assay is described as follows: (§7) Effect on L1210/0 cells in culture. Conditions: Mus musculus. It is filed as functional, cell-based. In short, it runs like this: as §2
The nature of assay [18]: Effect on the survival of mice bearing ascites tumor at the dose of 20 mg/kg. It is filed as functional, Mus musculus. Put shortly:
as §5

For assay [19], the system named is CCRF-CEM. The assay is described as follows: Effect on CCRF-CEM cells (human lymphoblastoid cells) in culture. Type of assay: functional, cell-based. In short, it runs like this: as §2
The nature of assay [20]: Drug evaluation at the dose of 20 mg/kg by counting the average ascites cells number; 59/165. Type of assay: functional, Mus musculus. Put shortly: as §3
Assay [21] concerns CCRF-CEM. The description is as §1. Conditions: Homo sapiens. Type of assay: functional, cell-based. In short, it runs like this:
(§8)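 CCRF-CEM human lymphoblastoid or L1210/0 mouse leukemia cells incubated with a range of compound concentrations at 37 °C for 48 h; IC50 (μM) taken from cell growth.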
The source holds these as a separate data set.

Assay [22] concerns L1210. The description is as §7. It is filed as functional, cell-based. Conditions: Mus musculus. Put shortly:
as §8
This is another data set of the same source.

Assay [23] can be described thus: Effect on the survival of mice bearing ascites tumor in percent controls at the dose of 10 mg/kg. It is filed as functional, Mus musculus. In short, it runs like this:
as §4

The nature of assay [24]: Effect on the survival of mice bearing ascites tumor at the dose of 70 mg/kg. Type of assay: functional, Mus musculus. In short, it runs like this: as §5
A short description of assay [25]: Effect on the survival of mice bearing ascites tumor in percent controls at the dose of 70 mg/kg. Type of assay: functional, Mus musculus. Put shortly: as §4
Assay [26] is described as follows: Effect on the survival of mice bearing ascites tumor in extremes treated at the dose of 10 mg/kg. It is filed as functional, Mus musculus. In short, it runs like this:
as §6

Assay [27] can be described thus: Effect on the survival of mice bearing ascites tumor in extremes treated at the dose of 70 mg/kg. Type of assay: functional, Mus musculus. Put shortly:
as §6

Assay [28] can be described thus: Effect on the survival of mice bearing ascites tumor at the dose of 10 mg/kg. Type of assay: functional, Mus musculus. Put shortly:
as §5

Assay [29] relates to L1210. Kind of assay: Effect on L1210/0 cells (mouse leukemia cells) in culture.
Assay [30] in a line: Drug evaluation at the dose of 20 mg/kg by calculating fluid weight; 2/2.5. Type of assay: functional, Mus musculus. Put shortly: as §3
Assay [31] in a line: Drug evaluation at the dose of 20 mg/kg by counting the average ascites cells number; 100/123. Type of assay: functional, Mus musculus. In short, it runs like this: as §3

For `O=C(C#Cc1cnc(O)nc1O)c1ccccc1`, the IC50 with CCRF-CEM [1] stood at 2000 nM; with L1210 [17], 650 nM. Further, the T/C in assay [2] is 0.4; in [3], 0.233. Further, the Controls was 281% in assay [4], 169% in assay [7], 165% in assay [8] and 134% in assay [9]. Also, the Survival treated in assay [5] came to 21.5; in assay [6], 17.5; in assay [16], 36.5; in assay [18] it was 22. For the same molecule, the Extremes treated turned out to be 39 in [10], 23 in assay [11], 22 in [12] and 18 in assay [13]. Also, the inhibition in vivo at 20 mg/kg in [14] came out at 76%; in assay [15] it was 60%.

Turning to `O=C(C#Cc1cnc(O)nc1O)c1ccccc1Cl`, the IC50 in the assay on CCRF-CEM [19] turned out to be 2200 nM; with L1210 [17], 2000 nM. The molecule further gave a T/C in assay [20] of 0.358. The Controls in [4] is on record as 127%; in assay [7], 127%; in assay [8] it was 204%; in assay [9], 142%. The Survival treated in assay [5] is 26.5; in [6] it was 18.5; in [16], 16.5; in [18], 16.5. The Extremes treated in assay [10] worked out at 18; in assay [11] it was 17; in assay [12], 27; in assay [13], 20. Further, the inhibition in vivo at 20 mg/kg in assay [14] was determined as 64.2%; in assay [15], 37.5%.

As to `O=c1[nH]cc(F)c(=O)[nH]1` [FLUOROURACIL], the IC50 in the assay on CCRF-CEM [21] is 2000 nM; in the assay on L1210 [22], 300 nM. In addition, the Controls in assay [4] turned out to be 92%; in [7], 342%. Further, the Extremes treated in [10] amounted to 14; in assay [11], 45. Moreover, the Survival treated is 11 in [16] and 41 in assay [18].

For `Cc1ccc(C(=O)C#Cc2cnc(O)nc2O)cc1`, the values for the IC50 with CCRF-CEM [19] and in the assay with L1210 [29] were 2250 nM and 1900 nM, respectively. Moreover, the Controls is 113% in assay [23], 300% in assay [4], 178% in assay [7] and 260% in [25]. Moreover, the Survival treated in [24] was determined as 30; in [28], 13; in [16], 34.5; in [18] it was 20.5. Moreover, the Extremes treated in assay [26] is on record as 14; in [10], 35; in assay [11], 23; in assay [27] it was 31.

As for `COc1ccc(C(=O)C#Cc2cnc(O)nc2O)cc1`, the IC50 was 2300 nM in the assay with CCRF-CEM [19] and 2000 nM with L1210 [17]. Moreover, the T/C in assay [30] is 0.8; in assay [31], 0.813. For the same molecule, the Controls in assay [4] was 127%; in assay [7] it was 164%; in assay [8], 127%; in assay [9], 109%. In addition, the Survival treated amounted to 14 in assay [5], 12 in assay [6], 14 in [16] and 18 in assay [18]. Moreover, the Extremes treated amounted to 15 in [10], 19 in [11], 16 in [12] and 13 in [13]. Besides, the inhibition in vivo at 20 mg/kg in [14] is 19.1%; in [15], 20%.
